From ChEMBL document CHEMBL4351014, “Bis(het)aryl-1,2,3-triazole quinuclidines as α7 nicotinic acetylcholine receptor ligands: Synthesis, structure affinity relationships, agonism activity, [18F]-radiolabeling and PET study in rats” (Eur J Med Chem, 2019)
The source made the active and inactive calls. The calls are words filed in the database; no cut-off is given here.

Assays:
[1] = biological target: Neuronal acetylcholine receptor subunit alpha-7 (Rattus norvegicus, UniProt Q05941); assay: Displacement of [125I]-alpha-bungarotoxin from alpha7 nAChR in Wistar rat brain membrane incubated for 3 hrs by gamma counting analysis; type: cell membranes
Method in brief: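 Frontal cortex membranes from male Wistar rats (2 rats per experiment), homogenised in pH 7.4 HEPES buffer and spun at 45,000×g. 25 μg protein incubated with 2 nM [125I]α-bungarotoxin and 10^-10 to 10^-6 M competitor in pH 7.4 Tris-HCl with Ca/Mg for 3 h at 22 °C. Nonspecific binding defined with 1 μM α-bungarotoxin. Filtered on PEI-soaked GF/C, gamma counted. IC50 read graphically, converted to Ki.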

[2] = Cytotoxicity against human SH-SY5Y cells assessed as reduction in cell viability at 13 uM incubated for 48 hrs by MTS assay relative to control; type: cell-based; settings: read-out: INH
Method in brief: (§1)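 Retinoic acid-differentiated SH-SY5Y cells exposed for 48 h to 10, 100 and 1000 × Ki of each agent. MTS added for 3 h, absorbance read at 490 nm. Viability given as % of vehicle-treated cells. 4 independent experiments in triplicate, mean ± SEM.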

[3] = biological target: Neuronal acetylcholine receptor subunit alpha-7 (Homo sapiens) (UniProt P36544); assay: (§2) Agonist activity at alpha7 nAChR in human SH-SY5Y cells assessed as release of intracellular calcium at 130 nM preincubated for 20 mins with alpha7 nAChR antagonist alpha-bungarotoxin and for 1 min with alpha7 nAChR PAM PNU120596 prior to compound addition by Fluo-3 AM staining-based fluorescence spectral scanning multimode reader analysis; type: cell-based
Method in brief: (§3)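 Differentiated SH-SY5Y cells loaded with fluo-3 AM as above, then preincubated 20 min at r.t. in Tyrode's solution with 100 nM α-bungarotoxin. PNU-120596 added 1 min before test agent or 3 mM choline. Fluorescence read at Ex 506/Em 526 nm, response expressed as % of (Fmax−Fmin) from 0.3% Triton X-100 then 100 mM MnCl2. 5 experiments in duplicate, mean ± SEM.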

[4] = biological target: Neuronal acetylcholine receptor subunit alpha-7 (Homo sapiens) (UniProt P36544); assay: (§4) Agonist activity at alpha7 nAChR in human SH-SY5Y cells assessed as increase in intracellular calcium release at 130 nM preincubated for 1 min with alpha7 nAchR PAM PNU120596 prior to compound addition by Fluo-3 AM staining-based fluorescence spectral scanning multimode reader analysis; type: cell-based
Method in brief: (§5)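 SH-SY5Y (ATCC) grown in MEM/F12 1:1 with 10% heat-inactivated FBS, differentiated with 10 μM retinoic acid for 7 days. Cells loaded with 10 μM fluo-3 AM plus 0.02% Pluronic F127 for 1 h at r.t. in the dark, then preincubated 20 min at r.t. in Tyrode's solution with vehicle. PNU-120596 added in the last minute. Fluorescence read at Ex 506/Em 526 nm, normalised to Triton (Fmax) and MnCl2 (Fmin). 5 experiments in duplicate, mean ± SEM.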

[5] = biological target: Neuronal acetylcholine receptor; alpha4/beta2 (Homo sapiens, UniProt P17787+P43681); assay: Displacement of [3H]cytisine from human recombinant alpha4beta2 nAChR incubated for 120 mins by radiometric scintillation analysis; type: protein-complex assay
[6] = biological target: T1, 5-hydroxytryptamine receptor 3A (Homo sapiens, UniProt P46098); assay: Displacement of [3H]BRL 43694 from human 5HT3R by radioligand displacement assay
T1 sequence (P46098 whole entry): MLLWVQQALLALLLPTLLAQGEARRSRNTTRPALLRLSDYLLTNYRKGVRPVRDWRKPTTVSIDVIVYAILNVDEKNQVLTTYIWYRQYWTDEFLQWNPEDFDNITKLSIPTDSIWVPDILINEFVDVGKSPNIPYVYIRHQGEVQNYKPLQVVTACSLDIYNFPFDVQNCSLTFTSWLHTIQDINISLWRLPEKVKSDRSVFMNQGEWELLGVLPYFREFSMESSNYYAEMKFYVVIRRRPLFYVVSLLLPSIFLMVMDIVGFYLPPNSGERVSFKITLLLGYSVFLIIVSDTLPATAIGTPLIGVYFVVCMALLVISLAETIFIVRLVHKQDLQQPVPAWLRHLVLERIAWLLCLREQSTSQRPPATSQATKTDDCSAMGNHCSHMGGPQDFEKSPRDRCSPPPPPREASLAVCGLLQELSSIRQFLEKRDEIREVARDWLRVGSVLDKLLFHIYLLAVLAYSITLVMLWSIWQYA

SH-SY5Y [7] = assay: Cytotoxicity against human SH-SY5Y cells assessed as cell viability at 0.13 to 1.3 uM incubated for 48 hrs by MTS assay; type: cell-based; method in brief: as §1
[8] = biological target: Neuronal acetylcholine receptor subunit alpha-7 (Homo sapiens) (UniProt P36544); assay: Agonist activity at alpha7 nAChR in human SH-SY5Y cells assessed as intracellular calcium release at 7 nM preincubated for 1 min with alpha7 nAchR PAM PNU120596 prior to compound addition by Fluo-3 AM staining-based fluorescence spectral scanning multimode reader analysis; type: cell-based; method in brief: as §5
[9] = biological target: Neuronal acetylcholine receptor subunit alpha-7 (Homo sapiens) (UniProt P36544); assay: Agonist activity at alpha7 nAChR in human SH-SY5Y cells assessed as increase in intracellular calcium release at 50 nM preincubated for 1 min with alpha7 nAchR PAM PNU120596 prior to compound addition by Fluo-3 AM staining-based fluorescence spectral scanning multimode reader analysis; type: cell-based; method in brief: as §5
[10] = biological target: Neuronal acetylcholine receptor subunit alpha-7 (Homo sapiens) (UniProt P36544); assay: as §2, with “50” for “130”; type: cell-based; method in brief: as §3
SH-SY5Y [11] = assay: Cytotoxicity against human SH-SY5Y cells assessed as cell viability at 50 nM to 5 uM incubated for 48 hrs by MTS assay; type: cell-based; settings: 0.05 µM; method in brief: as §1
[12] = biological target: Neuronal acetylcholine receptor subunit alpha-7 (Homo sapiens) (UniProt P36544); assay: as §2, with “3” for “130”; type: cell-based; method in brief: as §3
[13] = biological target: Neuronal acetylcholine receptor subunit alpha-7 (Homo sapiens) (UniProt P36544); assay: as §4, with “3” for “130”, “analysis relative to choline” for “analysis”; type: cell-based; method in brief: as §5
SH-SY5Y [14] = assay: Cytotoxicity against human SH-SY5Y cells assessed as cell viability at 0.003 to 3 uM incubated for 48 hrs by MTS assay; type: cell-based; method in brief: as §1

Sequence of Neuronal acetylcholine receptor subunit alpha-7 (Q05941 whole entry): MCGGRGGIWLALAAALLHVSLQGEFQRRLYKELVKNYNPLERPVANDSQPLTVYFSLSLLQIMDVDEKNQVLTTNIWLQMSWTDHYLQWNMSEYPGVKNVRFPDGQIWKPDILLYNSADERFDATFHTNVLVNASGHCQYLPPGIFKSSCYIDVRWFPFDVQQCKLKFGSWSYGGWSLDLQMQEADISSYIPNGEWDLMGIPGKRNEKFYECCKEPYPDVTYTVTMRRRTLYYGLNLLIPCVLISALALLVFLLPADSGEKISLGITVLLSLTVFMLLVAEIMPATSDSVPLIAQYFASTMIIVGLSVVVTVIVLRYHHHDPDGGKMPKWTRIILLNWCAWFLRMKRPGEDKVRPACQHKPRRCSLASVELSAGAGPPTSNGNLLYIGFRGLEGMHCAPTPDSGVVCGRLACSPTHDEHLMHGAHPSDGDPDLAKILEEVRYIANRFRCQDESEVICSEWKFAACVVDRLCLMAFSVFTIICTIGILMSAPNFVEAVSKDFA
Sequence of Neuronal acetylcholine receptor; alpha4/beta2 (P17787 whole entry): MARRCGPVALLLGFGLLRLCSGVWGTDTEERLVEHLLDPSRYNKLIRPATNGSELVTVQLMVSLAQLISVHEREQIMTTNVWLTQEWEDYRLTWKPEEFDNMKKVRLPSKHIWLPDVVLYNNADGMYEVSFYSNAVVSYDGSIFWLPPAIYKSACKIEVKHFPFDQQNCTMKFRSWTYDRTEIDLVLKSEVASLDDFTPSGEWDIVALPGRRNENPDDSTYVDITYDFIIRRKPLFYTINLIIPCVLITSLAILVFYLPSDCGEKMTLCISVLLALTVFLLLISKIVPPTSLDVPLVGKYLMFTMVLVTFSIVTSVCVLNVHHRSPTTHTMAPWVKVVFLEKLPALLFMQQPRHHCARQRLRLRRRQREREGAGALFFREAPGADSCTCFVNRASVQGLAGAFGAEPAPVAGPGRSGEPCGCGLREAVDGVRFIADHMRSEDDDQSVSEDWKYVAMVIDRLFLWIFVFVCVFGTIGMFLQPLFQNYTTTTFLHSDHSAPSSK
Sequence of Neuronal acetylcholine receptor; alpha4/beta2 (P43681 whole entry): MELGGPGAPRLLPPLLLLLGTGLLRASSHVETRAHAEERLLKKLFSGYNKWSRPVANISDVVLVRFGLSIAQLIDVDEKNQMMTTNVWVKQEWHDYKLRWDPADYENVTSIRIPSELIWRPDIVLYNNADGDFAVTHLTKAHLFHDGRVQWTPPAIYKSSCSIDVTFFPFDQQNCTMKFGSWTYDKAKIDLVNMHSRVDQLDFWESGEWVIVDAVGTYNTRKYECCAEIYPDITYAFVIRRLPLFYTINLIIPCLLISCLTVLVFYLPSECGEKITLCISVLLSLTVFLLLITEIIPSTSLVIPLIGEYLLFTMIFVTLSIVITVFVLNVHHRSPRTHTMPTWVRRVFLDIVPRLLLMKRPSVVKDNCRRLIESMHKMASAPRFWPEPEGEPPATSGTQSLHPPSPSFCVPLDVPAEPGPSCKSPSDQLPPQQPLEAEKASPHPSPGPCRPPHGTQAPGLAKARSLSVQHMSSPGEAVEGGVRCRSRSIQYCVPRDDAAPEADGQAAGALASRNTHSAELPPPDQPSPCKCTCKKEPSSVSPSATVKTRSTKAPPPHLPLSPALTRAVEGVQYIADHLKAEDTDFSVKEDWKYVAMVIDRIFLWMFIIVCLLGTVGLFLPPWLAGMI
Sequence of Neuronal acetylcholine receptor subunit alpha-7 (Homo sapiens) (P36544 whole entry): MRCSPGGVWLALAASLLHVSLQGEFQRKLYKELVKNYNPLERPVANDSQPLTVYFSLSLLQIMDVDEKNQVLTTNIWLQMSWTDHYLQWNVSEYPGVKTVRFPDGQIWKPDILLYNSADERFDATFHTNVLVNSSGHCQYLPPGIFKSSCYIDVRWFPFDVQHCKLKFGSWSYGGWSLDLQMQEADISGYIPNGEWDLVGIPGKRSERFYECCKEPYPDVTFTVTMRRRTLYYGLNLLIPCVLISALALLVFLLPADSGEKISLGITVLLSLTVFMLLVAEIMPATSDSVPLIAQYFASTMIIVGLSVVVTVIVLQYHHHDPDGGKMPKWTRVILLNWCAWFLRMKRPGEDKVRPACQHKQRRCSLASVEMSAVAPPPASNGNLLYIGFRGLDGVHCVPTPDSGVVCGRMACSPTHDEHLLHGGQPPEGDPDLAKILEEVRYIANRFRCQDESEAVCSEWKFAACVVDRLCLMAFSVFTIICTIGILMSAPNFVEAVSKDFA

| SMILES | Ki [1] [nM] | also measured |
| --- | --- | --- |
| Fc1ccc(-c2ccc(-c3cn([C@H]4CN5CCC4CC5)nn3)s2)cn1 | 13 | cytotoxicity at 48 h, 13 µM [2]: 15%; Activity [3]: inactive; Activity [4]: Active; Ki [5]: > 1000 nM; Ki [6]: 440 nM; Activity (SH-SY5Y [7]): Non-Toxic |
| c1csc(-c2ccc(-c3cn([C@H]4CN5CCC4CC5)nn3)cc2)c1 | 110 to 160 |  |
| CN1CCN(Cc2cccc(-c3ccc(-c4cn([C@H]5CN6CCC5CC6)nn4)s3)c2)CC1 | 16 |  |
| FCC1CCN(Cc2ccc(-c3ccc(-c4cn([C@H]5CN6CCC5CC6)nn4)s3)cc2)CC1 | 1.4 |  |
| c1cc(CN2CCOCC2)cc(-c2ccc(-c3cn([C@H]4CN5CCC4CC5)nn3)s2)c1 | 16 |  |
| FCCc1ccc(-c2ccc(-c3cn([C@H]4CN5CCC4CC5)nn3)s2)cc1 | 157 |  |
| OCc1ccc(-c2ccc(-c3cn([C@H]4CN5CCC4CC5)nn3)cc2)cc1 | 100 to 175 |  |
| COCOCCOc1ccc(-c2ccc(-c3cn([C@H]4CN5CCC4CC5)nn3)s2)cc1 | 140 |  |
| OCc1ccc(-c2ccc(-c3cn([C@H]4CN5CCC4CC5)nn3)s2)s1 | 0.8 |  |
| OCc1ccc(-c2csc(-c3cn([C@H]4CN5CCC4CC5)nn3)c2)cc1 | 1.5 |  |
| OCc1cccc(-c2ccc(-c3cn([C@H]4CN5CCC4CC5)nn3)s2)c1 | 0.7 | Activity [8]: inactive |
| Fc1ccc(-c2ccc(-c3cn([C@H]4CN5CCC4CC5)nn3)cc2)cn1 | > 1000 |  |
| c1ccc(-c2ccc(-c3cn([C@H]4CN5CCC4CC5)nn3)s2)cc1 | 43 |  |
| c1cc(CN2CCCCC2)cc(-c2ccc(-c3cn([C@H]4CN5CCC4CC5)nn3)s2)c1 | 17 |  |
| FC1CCN(Cc2ccc(-c3ccc(-c4cn([C@H]5CN6CCC5CC6)nn4)s3)cc2)CC1 | 2.8 |  |
| COC(=O)c1ccc(-c2ccc(-c3cn([C@H]4CN5CCC4CC5)nn3)s2)cc1F | 80 to 90 |  |
| FCc1ccc(-c2ccc(-c3cn([C@H]4CN5CCC4CC5)nn3)s2)cc1 |  | Activity [9]: Active; Activity [10]: inactive; Ki [5]: > 1000 nM; Ki [6]: > 1000 nM; Activity (SH-SY5Y [11]): Non-Toxic |
| NCc1ccc(-c2ccc(-c3cn([C@H]4CN5CCC4CC5)nn3)s2)cc1 | 0.3 |  |
| OCCOc1ccc(-c2ccc(-c3cn([C@H]4CN5CCC4CC5)nn3)s2)cc1 | 1.7 |  |

| SMILES | Ki [1] [nM] | also measured |
| --- | --- | --- |
| OC1CCN(Cc2ccc(-c3ccc(-c4cn([C@H]5CN6CCC5CC6)nn4)s3)cc2)CC1 | 0.3 |  |
| c1cc(-c2ccc(CN3CCCCC3)cc2)cc(-c2cn([C@H]3CN4CCC3CC4)nn2)c1 | 3 |  |
| OCc1ccc(-c2ccc(-c3cn([C@H]4CN5CCC4CC5)nn3)s2)cc1F | 12 |  |
| c1cc2c(cc1-c1ccc(-c3cn([C@H]4CN5CCC4CC5)nn3)s1)CCO2 | 60 |  |
| FCCOc1ccc(-c2ccc(-c3cn([C@H]4CN5CCC4CC5)nn3)s2)cc1 | 340 |  |
| CN1CCN(Cc2cccc(-c3cccc(-c4cn([C@H]5CN6CCC5CC6)nn4)c3)c2)CC1 | 39 |  |
| OCCc1ccc(-c2ccc(-c3cn([C@H]4CN5CCC4CC5)nn3)s2)cc1 | 1.5 |  |
| c1cc(-c2ccc(CN3CCOCC3)cc2)cc(-c2cn([C@H]3CN4CCC3CC4)nn2)c1 | 12.5 |  |
| OCc1ccc(-c2cccc(-c3cn([C@H]4CN5CCC4CC5)nn3)c2)s1 | 0.2 |  |
| c1cc(CN2CCCCC2)cc(-c2cccc(-c3cn([C@H]4CN5CCC4CC5)nn3)c2)c1 | 122 |  |
| OCc1ccc(-c2ccc(-c3cn([C@H]4CN5CCC4CC5)nn3)cc2)s1 | 120 to 200 |  |
| CN1CCN(Cc2ccc(-c3cccc(-c4cn([C@H]5CN6CCC5CC6)nn4)c3)cc2)CC1 | 1.9 |  |
| OCc1ccc(-c2cccc(-c3cn([C@H]4CN5CCC4CC5)nn3)c2)cc1 | 7 |  |
| OCc1ccc(-c2cccc(-c3cn([C@H]4CN5CCC4CC5)nn3)c2)cc1F | 18 |  |
| c1cc(CN2CCOCC2)cc(-c2cccc(-c3cn([C@H]4CN5CCC4CC5)nn3)c2)c1 | 49 |  |
| c1cc(-c2ccc(-c3cn([C@H]4CN5CCC4CC5)nn3)s2)ccc1CN1CCCCC1 |  | Activity [12]: inactive; Activity [13]: 80%; Ki [5]: 1000 nM; Ki [6]: 560 nM; Activity (SH-SY5Y [14]): Non-Toxic |
| Fc1ccc(-c2csc(-c3cn([C@H]4CN5CCC4CC5)nn3)c2)cn1 | 31 |  |
| FCc1cccc(-c2ccc(-c3cn([C@H]4CN5CCC4CC5)nn3)s2)c1 | 42 |  |
| c1cc2c(cc1-c1ccc(-c3cn([C@H]4CN5CCC4CC5)nn3)s1)OCCO2 | 140 |  |
